According to PMC6583781 (Journal of medicinal chemistry, 2019):

How the values were obtained:
Pa02c cells = assay: Cell cytotoxicity assay; assay type: cell-based; settings: Homo sapiens, 48 h, read-out: PaO2c EC50
Method in brief: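 Low-passage patient-derived pancreatic Pa02c cells, kept in DMEM with 10% FBS. Plated at 2000 cells/well in poly-D-lysine-treated plates and grown overnight at 37 °C, 5% CO2. Test compound in 5% FBS DMEM, 5-point 1:2 serial dilution from 100 µM, with DMSO vehicle and drug-background wells, for 48 h. Medium then refreshed and Alamar Blue added (10% final) for 4 h. Fluorescence read, background-subtracted, normalized to media alone.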

APE1 = APE1 (Homo sapiens, UniProt P27695); assay: APE1 endonuclease; assay type: biochemical
Method in brief: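 Purified full-length APE1 (0.25-1.25 nM) added to 50 nM duplex substrate (6-FAM strand with tetrahydrofuran AP-site mimic annealed to a quencher strand) in 50 mM Tris, 1 mM MgCl2, 50 mM NaCl, pH 7.5. Compounds in triplicate, 10-point 1:2 dilutions from 100 μM. Fluorescence read kinetically at five 1-min intervals immediately; reaction rate compared with DMSO vehicle.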

Chain of APE1 (P27695 whole entry): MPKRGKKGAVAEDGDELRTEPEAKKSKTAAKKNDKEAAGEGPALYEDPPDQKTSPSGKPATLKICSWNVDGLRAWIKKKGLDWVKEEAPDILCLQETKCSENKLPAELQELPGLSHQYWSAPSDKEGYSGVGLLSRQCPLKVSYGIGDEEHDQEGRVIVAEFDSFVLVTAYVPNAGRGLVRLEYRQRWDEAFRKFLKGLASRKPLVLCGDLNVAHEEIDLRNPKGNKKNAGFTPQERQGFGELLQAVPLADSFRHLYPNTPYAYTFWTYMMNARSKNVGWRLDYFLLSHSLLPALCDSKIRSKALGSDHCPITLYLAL

Row | IC50 (APE1) [µM] | SMILES | EC50 (Pa02c cells) [µM]
1 |  | Cc1ccc(S(=O)(=O)n2cccc2[C@@H]2NC(=O)[C@H](Cc3c[nH]c4ccccc34)NC(=O)C[C@@H](CCc3ccccc3)NC(=O)C/C=C/[C@@H]2C)cc1 [Compound 21, (3S,7R,13S,14R,E)-3-((1H-Indol-3-yl)methyl)-13-methyl-7-phenethyl-14-(1-tosyl-1H-pyrrol-2-yl)-1,4,8-triazacyclotetradec-11-ene-2,5,9-trione] | > 100
2 | 16.9 | Cc1ccc(S(=O)(=O)n2cccc2[C@@H]2NC(=O)[C@H](Cc3c[nH]c4ccccc34)NC(=O)CCNC(=O)C/C=C/[C@@H]2C)cc1 [Compound 19, (3S,13S,14R,E)-3-((1H-Indol-3-yl)methyl)-13-methyl-14-(1-tosyl-1H-pyrrol-2-yl)-1,4,8-triazacyclotetradec-11-ene-2,5,9-trione] | 
3 |  | Cc1ccc(S(=O)(=O)n2cccc2[C@@H]2NC(=O)[C@H](Cc3c[nH]c4ccccc34)NC(=O)C[C@H](CCc3ccccc3)NC(=O)C/C=C/[C@@H]2C)cc1 [Compound 20, (3S,7S,13S,14R,E)-3-((1H-Indol-3-yl)methyl)-13-methyl-7-phenethyl-14-(1-tosyl-1H-pyrrol-2-yl)-1,4,8-triazacyclotetradec-11-ene-2,5,9-trione] | > 100
